# PLAP act = activates human placental alkaline phosphatase; activation fold at 20 µM; AID 696; purified PLAP enzyme, luminescent substrate read-out; hits give high values; P05187; 1.2% of 96,000 active; in the data active = activation fold above about 2
# tolC growth inh = E. coli tolC mutant growth inhibition; E. coli BW25113 tolC mutant growth, OD615; 2.2% of 65,000 active; growth inhibition, % at 10 µM (by protocol);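 active = growth inhibition at or above a cutoff equal to the mean over every tested compound plus 3 SD, cut at about 60% in these data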;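 also: growth measured after 20 h incubation at 37 °C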
#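 Doses: one dose of 10 µM final / Material: E. coli BW25113 ΔtolC::kan, tolC deletion mutant strain / Buffer or medium: LB with kanamycin 50 µg/mL / Evaluation: percent growth inhibition / Detection: optical density read at 615 nm / Incubation: 37 °C, 20 h exposure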
# PostGolgi ctrl = yeast control strain growth, post-Golgi counter-screen. inhibition, % at 10 µM. 5% of 98,000 active. efflux-deficient yeast background strain, growth absorbance A615, 16 h. AID 738
# PostGolgi yeast = growth inhibition of a yeast mutant, post-Golgi transport screen; 0.9% of 98,000 active; AID 739; inhibition, % at 10 µM; post-Golgi transport phenotypic cell assay;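 also: yeast cells grown in 1536-well plates; yeast grown about 18 h at 30C before absorbance read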
# HePTP inhibitor = blocks human HePTP tyrosine phosphatase; inhibition, % at 20 µM; recombinant HePTP phosphatase activity, OD absorbance; P35236; 0.64% of 110,000 active; in the data active = inhibition above about 50%;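 also: plate controls were vehicle for no effect and reference inhibitor for full effect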
# E coli WT exp = blocks growth of wild type E. coli BW25113; OD600 absorbance; growth inhibition, % at 100 µM; 0.15% of 98,000 active;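 active = growth inhibition above about 50% at one test dose, limit read from the data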;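 also: growth measured after 20 h incubation at 37 °C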
# An asterisk follows results filed as active; nt = no result shown. A selection: hits, their analogues and other compounds. The true share with any hit is near 5.4%. Rule as the data show it, unless noted: active = inhibition above about 30%; inactive = the rest.
SMILES,PLAP act,tolC growth inh,PostGolgi ctrl,PostGolgi yeast,HePTP inhibitor,E coli WT exp
CCOC(=O)CSc1nc2cc(C(=O)NCc3ccco3)ccc2c(=O)n1-c1ccc(F)cc1,1,-16,5,10,-4,-7
CCC(c1nnnn1C1CCCCC1)N1CCN(C2CCCC2)CC1 (stereo not drawn),1.4,-15,11,-3,2,1
Cc1ccc(CNC(=O)C23CN(Cc4ccccc4)CC2C(c2ccc([N+](=O)[O-])cc2)=NO3)o1 (stereo not drawn),1.1,nt,14,-2,nt,-12
CS(=O)(=O)N(CC(=O)N1CCN(Cc2ccccc2)CC1)Cc1ccccc1,1.3,1,3,4,8,0
COc1ccc(OC)c(Nc2nc(-c3sc(NC(=O)C(C)(C)C)nc3C)cs2)c1,1.1,nt,9,0,nt,-4
CCOC(=O)C1CCN(CC(O)COc2ccc(C(C)=O)cc2)CC1 (stereo not drawn),1.5,-6,-1,0,0,8
CCOC(=O)c1cccc(NC(=O)CCNS(=O)(=O)c2ccc3c(c2)CCN3C(=O)CC)c1,1,-7,2,-2,0,-15
C=CCN1C(=O)/C(=C\c2ccc(-c3cccc([N+](=O)[O-])c3)o2)C(=O)NC1=S,nt,nt,nt,nt,96*,nt
c1ccc(-c2nc(-n3nc4ccccc4n3)nc3ccccc23)cc1,0.8,nt,78*,10,nt,2
Cc1sc2nc(CN(C(=O)c3cccs3)C3CCCC3)[nH]c(=O)c2c1C,1.4,42,34*,0,-5,-1
Cc1cccc(N2CCN(Cc3oc(CO)cc(=O)c3O)CC2)c1C,2.2*,nt,-3,9,nt,10
Cc1ccc(OCC(=O)NCc2cccs2)cc1,1,nt,3,3,nt,0
COC(C)(C)[C@]12CC(O)(c3ccccc3)ON1[C@H]1CCCCC1N2O (stereo partly drawn),1,-27,32*,1,4,7
O=C(Nc1ccc(-c2nc3ccccc3[nH]2)cc1)c1cccc(Br)c1,nt,nt,nt,nt,102*,nt
CSc1ccc(-c2nc3cnccn3c2Nc2ccc3c(c2)OCO3)cc1,1.4,nt,16,-11,nt,-10
CC1CCN(C(=O)COc2ccccc2F)CC1,1.1,-16,7,20,8,1
Cc1cccc(NS(=O)(=O)c2cc(C(=O)NCCC3=CCCCC3)ccc2Cl)c1,1,nt,35*,7,nt,1
CCn1c(-c2ccc3[nH]c(C)c(C)c3c2)n[nH]c1=S,2.1*,9,4,-5,6,1
Cc1cc(C)n2nc(C(=O)NCc3ccccc3)cc2n1,1.1,1,3,43*,-8,4
COc1cccc(-c2nnc3sc(C4CCCCC4)nn23)c1,1.8,6,33*,10,12,11
CC(=O)c1ccccc1OCC(O)CN1CCN(C(c2ccccc2)c2ccccc2)CC1 (stereo not drawn),1.9,74*,10,13,4,-3
COc1ccc(S(=O)(=O)N2CCC(n3cnc4cc(C(F)(F)F)ccc43)CC2)cc1,1.8,21,41*,-2,-6,-1
COc1ccccc1N1CCN(C(c2ccccn2)c2nnnn2C2CCCCC2)CC1 (stereo not drawn),1.7,nt,8,4,nt,3
O=S(=O)(c1ccc(NC2CCCc3ccccc32)nc1)N1CCOCC1 (stereo not drawn),1.4,6,11,-9,0,-3
O=C(Cc1cccs1)N1CCN(c2nc(-c3ccc(Cl)cc3)cs2)CC1,1.6,58,51*,1,7,-20
SMILES,PLAP act,tolC growth inh,PostGolgi ctrl,PostGolgi yeast,HePTP inhibitor,E coli WT exp
O=C(Nc1ccc(Cl)cc1)N1CCSCC1,1,-10,44*,-2,-2,-1
c1ccc2c(c1)ncn2CCCCOc1ccc2c(c1)CCC2,1.7,nt,37*,4,nt,21
CCOc1ccc(Cl)cc1CSc1n[nH]c(CC)n1,1.7,-2,34*,-9,11,10
Clc1ccc(OCc2nnc(-c3ccccc3Br)o2)cc1,0.9,63*,29,-10,2,3
CCOc1cc([N+](=O)[O-])cc(/C=C2\SC(=S)N(C)C2=O)c1O,nt,nt,nt,nt,66*,nt
CCCCCCOC(=O)Cc1c(C)nc(-c2ccccc2)[nH]c1=O,0.7,nt,34*,-8,nt,-3
CCn1c(-c2ccc(F)cc2)n[nH]c1=S,0.9,-9,17,-2,7,-1
CCCCCc1nc2c(C#N)c(-c3ccc(Cl)cc3)ccn2n1,0.9,nt,34*,-2,nt,-14
